# Hits are enriched below; roughly 2% of the tested compounds scored in any of these assays.
# PAD4 FP inh: inhibitors of human PAD4 | recombinant PAD4, RCA probe fluorescence polarization | inhibition, % at 6.36 µM | hit rate 0.41% among 330,000 | AID 485272;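 active = percent inhibition above a cutoff equal to the mean of all tested compounds plus 3 SD, cut at about 15% in these data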;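 also: 0% = PAD4 with RCA probe and DMSO and 100% = probe without PAD4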
# Fh CTSL1 inh: blocks F. hepatica cathepsin L1 in PFM18AAP counter-screen. recombinant F. hepatica cathepsin L1, Z-Leu-Arg-MCA fluorescence. inhibition, % at 5.96 µM. hit rate 0.49% among 300,000;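 active = inhibition above the mean of all tested compounds plus 3 SD, set per screening campaign, cut at about 17% in these data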;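 also: 0% = plate median of test compound wells and 100% = 1 µM Z-Phe-Ala-diazomethylketone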
# Apaf1 inhib: inhibitors of human Apaf-1 apoptosome | reconstituted apoptosome caspase-3 activity, DEVD-Rh110 fluorescence | inhibition, % at 20 µM | hit rate 0.71% among 330,000 | AID 489030; active = inhibition of at least 40% at 20 µM;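 also: plate controls were DMSO wells for no effect and DEVD-CHO caspase inhibitor wells for full effect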
#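 System: Apoptosome proteins | Medium: Hepes pH 7.5 with detergent and BSA | Also added: Cytochrome c trigger plus (Z-DEVD)2-Rh110 caspase-3 substrate | Incubation: 30 min compound preincubation, 50 min activation, room temperature | Detection: Rhodamine 110 fluorescence at Ex 480/Em 540 nm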
# GSTO1 counter: counter-screen for RBBP9 inhibitors: inhibitors of human GSTO1; P78417; recombinant GSTO1, activity-based probe fluorescence polarization; inhibition, % at 5.96 µM; AID 1974; hit rate 1.1% among 300,000;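 active = inhibition above the campaign mean inhibition plus 3 SD, cut at about 35% in these data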;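 also: 0% = GSTO1-1 with DMSO and 100% = wells lacking GSTO1-1 enzyme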
# Target sequence (P78417 whole entry, looked up): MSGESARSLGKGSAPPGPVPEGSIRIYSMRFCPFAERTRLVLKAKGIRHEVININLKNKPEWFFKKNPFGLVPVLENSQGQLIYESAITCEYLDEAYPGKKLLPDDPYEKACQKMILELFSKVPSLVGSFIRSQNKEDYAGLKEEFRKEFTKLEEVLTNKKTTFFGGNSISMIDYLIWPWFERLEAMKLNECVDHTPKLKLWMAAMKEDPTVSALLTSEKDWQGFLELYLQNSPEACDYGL
# UCH37 DUB inh: blocks the human deubiquitinase UCH37; purified proteasome/UCH37, Ub-AMC cleavage fluorescence; hit rate 0.33% among 330,000; inhibition, % (concentration not given with the values); AID 588478;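 active = mean inhibition over replicate wells above about 20%, limit read from the data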;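 also: 0% = compound-free wells with enzyme and 100% = wells lacking proteasome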
#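 Material: human UCH37 enzyme supplied as purified proteasome complex. Measure: % inhibition of Ub-AMC cleavage fluorescence. Medium: pH 7.4 Tris-HCl (50 mM) with ovalbumin, ATP-MgCl2, DTT. Times: 30 min preincubation with enzyme, 25 min cleavage at room temperature. Detection: AMC fluorescence intensity at 355/460 nm.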
# PP5 inh: inhibitors of human protein phosphatase 5 (PP5); purified PP5c, OMFP substrate fluorescence; AID 1987; inhibition, % at 6.7 µM; P53041; hit rate 0.18% among 320,000;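 active = inhibition above the campaign's mean inhibition across all tested compounds plus 3 SD, cut at about 9.5% in these data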;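 also: 0% = DMSO only and 100% = 100 µM cantharidin control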
# Target sequence (P53041 whole entry, looked up): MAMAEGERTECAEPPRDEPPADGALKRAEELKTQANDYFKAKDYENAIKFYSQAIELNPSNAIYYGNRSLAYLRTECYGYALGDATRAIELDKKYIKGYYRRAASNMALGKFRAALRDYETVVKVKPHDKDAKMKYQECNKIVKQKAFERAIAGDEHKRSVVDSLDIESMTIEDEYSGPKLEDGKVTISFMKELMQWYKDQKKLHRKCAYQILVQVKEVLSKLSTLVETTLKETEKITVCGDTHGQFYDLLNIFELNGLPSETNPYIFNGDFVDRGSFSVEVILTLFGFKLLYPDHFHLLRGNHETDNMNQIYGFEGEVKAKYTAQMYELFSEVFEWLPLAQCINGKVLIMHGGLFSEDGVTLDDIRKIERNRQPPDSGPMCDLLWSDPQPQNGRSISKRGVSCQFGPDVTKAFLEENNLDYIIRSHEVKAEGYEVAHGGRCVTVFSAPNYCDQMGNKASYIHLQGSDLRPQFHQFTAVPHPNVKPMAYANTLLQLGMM
# UCH37 confirm: UCH37 Ub-AMC cleavage inhibition, confirmed | shares compounds with UCH37 DUB inh | Proteasome-bound UCH37, Ub-AMC cleavage fluorescence | inhibition, % at 20 µM | hit rate 27% among 480;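 active = average inhibition over replicates above about 50%, so the earlier screening hit is confirmed, limit read from the data; inactive = the rest, counted as false positives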;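 also: based on cleavage rate fitted by regression over a 30 min kinetic read; 0% = proteasome plus Ub-AMC and 100% = Ub-AMC without proteasome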
# Numbers without * were called inactive; . = no result shown.
SMILES,PAD4 FP inh,Fh CTSL1 inh,Apaf1 inhib,GSTO1 counter,UCH37 DUB inh,PP5 inh,UCH37 confirm
O=C(CSc1nc2ccccc2n1Cc1ccccc1)NN=Cc1ccco1,.,.,.,.,3.3,.,.
O=C(O)CN1C(=O)/C(=C\c2cccc(OCc3ccc(Cl)cc3)c2)SC1=S,0.8,3.0,13.5,9.0,28.5*,-0.1,81.8*
CCCCCCn1c2c(c(=N)c3c1CCC3)CCC2,1.1,2.0,0.8,-2.5,2.4,-1.0,.
Cc1ccc(NS(=O)(=O)c2cccc(C(=O)NCC(c3ccco3)N3CCCCC3)c2)cc1 (configuration not stated),-0.4,1.6,11.8,10.2,-0.7,2.5,.
CCOC(=O)C1=CC[C@@H](c2cccc(C)c2)N(S(=O)(=O)c2ccc(C)cc2)[C@H]1C(=O)OCC,2.4,.,18.5,.,1.8,2.4,.
COc1c(OC2OC(C(=O)O)C(O)C(O)C2O)cc(O)c2c(=O)cc(-c3ccccc3)oc12 (configuration not stated),-0.3,0.9,4.4,11.7,2.3,1.9,.
CN1C(=O)CSC1=NNC(=O)COc1cccc2cccnc12,.,.,.,.,4.2,.,.
CS(=O)(=O)NCCC1=CCCCC1,-6.2,-0.7,2.3,8.3,43.8*,-0.1,79.6*
Fc1ccc2c(c1)C(=NNc1ccccn1)CCS2,.,.,.,.,7.5,.,.
CCCN1C=CC(=C/C=C(\C#N)C(=O)OCC)C=C1,-1.4,14.7,5.3,7.0,.,8.8,.
CCc1nnc(NS(=O)(=O)c2ccc(Nc3ccc([N+](=O)[O-])c4nonc34)cc2)s1,-9.7,1.2,23.4,-30.5,34.6*,2.2,30.6
COc1cc(/C=C/c2[nH]c(=O)[nH]c(=O)c2[N+](=O)[O-])cc(OC)c1O,.,.,-8.1,.,14.8,.,.
COc1ccc(OC)c(C2/C(=C(/O)c3cnn(-c4ccccc4)c3C)C(=O)C(=O)N2CCN(C)C)c1 (configuration not stated),-1.1,0.0,-2.5,1.2,34.6*,-4.1,13.8
O=[N+]([O-])c1cccc(-c2cn(-c3ccccc3)c(=S)[nH]2)c1,-0.2,1.0,-16.6,1.6,2.2,-1.3,.
Cc1ccc(-n2c(=O)cc(N3CCC(C)CC3)[nH]c2=O)cc1,-0.6,-3.5,-6.6,-1.2,5.0,0.4,.
O=C(NN=Cc1ccccn1)c1ccc(Br)o1,.,.,.,.,2.9,.,.
COc1cccc(C=NNc2cc(Cl)nc(C)n2)c1O,.,.,.,.,1.1,.,.
COc1ccc(C(=O)NCC(=O)NN=Cc2cccc(OC(=O)c3ccco3)c2)cc1OC,.,.,.,.,4.9,.,.
CCOCCn1c(COc2ccc(C)cc2)nc2ccccc21,-2.3,-0.5,0.2,-5.5,6.4,-0.4,.
CCn1c(/C=C/Nc2ccccc2)[n+](CC)c2ccc(Cl)cc21,3.8,8.8,-14.2,4.8,14.6,1.5,.
CCCC1=C(C(=O)OCC)C(c2ccc(OC)c(C)c2OC)C(C#N)=C(N)O1 (configuration not stated),-5.8,-2.6,18.1,9.3,30.8*,3.7,-38.8
COc1cc(C=NNC(=O)C(=O)/C=C2\NC3(CCCC3)Cc3ccccc32)ccc1O,.,.,.,.,6.3,.,.
CC[C@]12CCCN3CCc4c(n(c5ccccc45)[C@](O)(C(=O)OC)C1)[C@@H]32,2.4,-2.5,-1.2,3.7,-0.2,-1.0,.
CC(=O)Nc1ccc(S(=O)(=O)N2CCC(c3nc4ccc(C)cc4[nH]3)CC2)cc1,3.6,-4.4,-16.7,6.0,28.1*,2.3,12.4
CCOc1ccc(C2/C(=C(/O)c3ccc(F)cc3)C(=O)C(=O)N2CCCN(C)C)cc1 (configuration not stated),-2.0,-3.0,-3.1,-4.1,35.1*,1.1,15.9
SMILES,PAD4 FP inh,Fh CTSL1 inh,Apaf1 inhib,GSTO1 counter,UCH37 DUB inh,PP5 inh,UCH37 confirm
C=CCOc1ccc(C2/C(=C(/O)c3ccc(OC)cc3)C(=O)C(=O)N2CCN2CCNCC2)cc1 (configuration not stated),0.5,-2.5,22.8,-1.7,55.2*,-0.7,7.3
Cc1ccc(SCc2cc(=O)[nH]c(N=C(N)Nc3ccccc3Sc3ccccc3)n2)cc1,.,.,.,.,3.4,.,.
CSc1nnc(NC(=O)c2cc(=O)c3cc(C)cc(C)c3o2)s1,0.7,4.8,8.7,0.4,34.2*,-1.3,9.4
O=C(NN=C1CC(=NNC(=O)c2ccncc2)c2ccccc21)c1ccncc1,.,.,.,.,45.7*,.,76.5*
CN1CCN(C2=C(Cl)C(=O)c3ccccc3C2=O)CC1,.,.,.,.,96.7*,.,96.6*
Cc1ccc(NC(=O)CC2SC(=Nc3nccs3)N(C)C2=O)c(C)c1 (configuration not stated),.,.,.,.,2.3,.,.
CCCc1nc2c(=O)n(C)c(=O)nc-2n(C)n1,.,.,.,.,99.9*,.,100.3*
COc1ccc(C)cc1S(=O)(=O)N1CCC(C(=O)NCCC2=CCCCC2)CC1,-6.0,-6.3,9.4,-5.6,32.4*,2.3,5.7
O=C(COC(=O)c1cc(-c2ccco2)nc2ccccc12)NCc1ccccc1,-3.9,-3.5,19.0,5.4,-124.9,1.9,.
O=C(O)CC1S/C(=N/N=Cc2ccc(-c3ccccc3[N+](=O)[O-])o2)NC1=O (configuration not stated),.,.,.,.,26.2*,.,28.0
COc1cc(C=NNC(=O)C2C3CCCCC32C)cc(Br)c1O (configuration not stated),.,.,.,.,-2.9,.,.
O=C(CN1CCCCC1)NN=Cc1ccccc1OCc1ccccc1,.,.,.,.,1.0,.,.
CC(=O)c1sc(NN=C2CC3CC2C(C)C3(C)C)nc1C (configuration not stated),.,.,.,.,-2.5,.,.
O=C(Cn1cc(C(F)(F)F)ccc1=O)NN=Cc1ccc(O)cc1,.,.,.,.,1.6,.,.
CC(Cc1ccccc1)=NNC(=O)CNC(=O)C(c1ccccc1)c1ccccc1,.,.,.,.,6.7,.,.
COc1ccc(C)cc1S(=O)(=O)NCCC1=CCCCC1,1.9,-3.8,13.0,4.2,58.3*,7.6,8.1
COc1ccc(C(=O)Nc2ccc(Cl)cc2C(=O)NCc2ccco2)cc1,-4.6,0.4,-5.3,-1.4,-22.8,1.9,.
CCc1cc(C(=O)O)c(NC(=O)/C=C/c2ccc(OC)cc2)s1,-0.8,4.6,-5.8,-34.0,18.6,3.5,.
COc1cc(/C=C(\NC(=O)c2ccccc2)C(=O)Nc2cccc(O)c2)c([N+](=O)[O-])cc1OC,-2.3,3.7,2.2,17.8,51.2*,0.5,5.0
CC(=O)Nc1ccc(Sc2ccc([N+](=O)[O-])o2)cc1,.,.,.,.,27.7*,.,25.8
Cc1ccoc1C(=O)NCCCNC(=O)c1occc1C,-13.9,8.2,-0.3,34.8*,47.9*,3.0,6.0
Oc1ccc2ccccc2c1C=Nc1nc2c(s1)CCCC2,.,.,.,.,42.2*,.,24.9
N=C1/C(=C/c2ccc(-c3cccc(C(=O)O)c3)o2)C(=O)N=C2SC=C(c3ccccc3)N12,-12.4,5.9,35.9,-23.5,25.8*,2.3,66.4*
CCN1C(=O)C2(C(C(=O)c3ccc(C)o3)=C(O)C(=O)N2CCCN2CCOCC2)c2ccccc21 (configuration not stated),-4.8,1.2,-8.6,-6.7,46.4*,-1.1,20.0
Cc1[nH]n(-c2ccc(Cl)cc2)c(=O)c1C(=O)c1ccccc1,-6.4,-2.3,6.4,5.5,5.7,2.6,.
